# Experimental data: PubChem BioAssay
# Active and inactive are the calls of the source.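 The calls were made as follows, unless noted: active = a full or partial loss of lipid-probe fluorescence in the fish gall bladder, intestine or both, judged by eye; inactive = no fluorescence loss, or compound toxic to the fish.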
# What was measured:
# [1] = inhibitors of TNFa-induced NFkB p65 translocation, primary screen, imaging, HUVEC, MLSMR starter and 10KST1 sets (AID 438;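 active = inhibition above 20% together with a positive visual image hit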;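 also: compound added about 3h40 before a 20 min TNFalpha stimulation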;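 as to inhibition: signal is the nuclear over cytoplasmic p65 intensity ratio per well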); details: HUVEC TNFa-induced p65 nuclear translocation; cell count: measured here: nuclei count (cytotoxicity indicator), at 2.08 µM; inhibition: at 2 µM, stronger effect = higher value, 0% TNFa-plus-vehicle, 100% no-TNFa wells
# [2] = inhibitors of mutant huntingtin aggregation, primary screen, imaging, exon1htt(103Q)mCFP cells, high-content imaging (AID 483;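 active = visual image review flags a hit and inhibition of aggregation exceeds 20%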;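 also: compound exposure lasted 3 days before fixation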;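 as to nuclei count: percent of the per-plate median nuclei count of sample wells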); details: exon1htt(103Q)mCFP cell line, aggregate imaging, at 2 µM; inhibition of aggregation: stronger effect = higher value; nuclei count: measured here: cell count, toxicity
# [3] = inhibitors of E-selectin induction by TNFa, primary screen, imaging, HUVEC, immunofluorescence, MLSMR starter and 10KST1 sets (AID 487;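 active = visually confirmed hit in the image check and inhibition above 20%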;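 as to inhibition: signal is fraction of cell area covered by stained E-selectin grains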;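 as to nuclei count: 100% = median nuclei count of all wells on the same plate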); details: HUVEC TNFalpha-induced E-selectin immunofluorescence imaging, at 2 µM; inhibition: stronger effect = higher value; nuclei count: measured here: cell number, toxicity
# [4] = target: Voltage-gated potassium channel subunit beta-2 (Rattus norvegicus) (UniProt P62483); assay: KvBeta enzyme negative modulators, primary screen, biochemical, NADPH fluorescence (AID 622;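 active = fluorescence slope higher than the sample average by over 3 SD, cut at about -0.22 in these data, passing the limit was not always enough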;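 also: slope of raw intensity against log time taken from 70 to 1610 s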); details: recombinant KvBeta, 4-cyanobenzaldehyde reduction, at 10 µM, stronger effect = higher value
# Chain of Voltage-gated potassium channel subunit beta-2 (Rattus norvegicus) (P62483 whole entry, looked up): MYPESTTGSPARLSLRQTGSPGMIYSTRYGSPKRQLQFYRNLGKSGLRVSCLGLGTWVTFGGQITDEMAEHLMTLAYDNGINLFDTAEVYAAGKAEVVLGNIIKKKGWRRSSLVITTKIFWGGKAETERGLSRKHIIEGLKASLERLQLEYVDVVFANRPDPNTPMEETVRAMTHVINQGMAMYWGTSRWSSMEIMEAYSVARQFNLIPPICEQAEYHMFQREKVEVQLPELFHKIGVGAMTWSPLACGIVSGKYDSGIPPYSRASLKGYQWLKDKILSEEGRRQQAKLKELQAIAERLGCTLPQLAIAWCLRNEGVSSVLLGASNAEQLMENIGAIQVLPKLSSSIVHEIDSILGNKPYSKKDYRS
# [5] = target: Voltage-gated potassium channel subunit beta-2 (Rattus norvegicus) (UniProt P62483); assay: KvBeta positive modulators, primary screen, biochemical, NADPH fluorescence (AID 623;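 active = NADPH fluorescence slope more negative than the mean of all samples by about 3 SD, 99.7% confidence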;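 also: fluorescence intensity change per second fitted from 20 to 320 s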); details: Recombinant KvBeta, NADPH fluorescence decrease slope, 10 min; at 10 µM; stronger effect = lower value
# [6] = target: Alpha-2C adrenergic receptor (Homo sapiens) (UniProt P18825); assay: modulators of alpha2C/GIRK thallium flux, primary screen, cell-based, HEK293 alpha2C/GIRK1/2 (AID 624;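 active = fluorescence slope after compound addition differing from the mean of all screened samples at 99.7% confidence, in either direction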;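 also: slope of fluorescence ratio to pre-addition baseline per second over 15 to 24 s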); details: thallium flux BTC fluorescence, at 10 µM, actives lie on both sides
# Chain of Alpha-2C adrenergic receptor (Homo sapiens) (P18825 whole entry, looked up): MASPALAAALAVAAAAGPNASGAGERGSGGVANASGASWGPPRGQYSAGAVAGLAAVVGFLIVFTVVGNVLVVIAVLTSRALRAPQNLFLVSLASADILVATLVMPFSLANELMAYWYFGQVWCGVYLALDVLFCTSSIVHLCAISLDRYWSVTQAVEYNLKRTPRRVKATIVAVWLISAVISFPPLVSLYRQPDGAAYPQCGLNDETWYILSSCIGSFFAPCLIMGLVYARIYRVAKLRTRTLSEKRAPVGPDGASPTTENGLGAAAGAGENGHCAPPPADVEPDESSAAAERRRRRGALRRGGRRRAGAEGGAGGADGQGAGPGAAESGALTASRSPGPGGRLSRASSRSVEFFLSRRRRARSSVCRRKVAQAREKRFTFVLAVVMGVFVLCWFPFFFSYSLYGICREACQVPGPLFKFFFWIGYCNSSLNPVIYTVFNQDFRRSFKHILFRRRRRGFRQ
# [7] = inhibitors of larval lipid processing in zebrafish, primary screen, whole organism, PED6 fluorescence, gall bladder and intestine (AID 686); details: Zebrafish larvae PED6 lipid processing, fluorescence scoring; screened at 20 µM (by protocol);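 also: larvae 5 to 7 days old with five fish per well; signal comes from phospholipase A2 cleavage of quenched PED6 carried via bile; overnight exposure to compound and PED6 before scoring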
# Method in brief: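 system = live zebrafish larvae aged 5-7 days, whole organism | probe or stimulus = ingested quenched lipid PED6 at 100 nM | doses = 20 µM single dose | timing = overnight exposure | detection = fluorescence microscopy with visual scoring of gall bladder and intestine | read-out = visual per-well fluorescence inhibition score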
# [8] = inhibitors of Sendai virus-induced IRF3 signaling, primary screen, TLR/RLR signaling modifier project, cell-based, Sendai virus stimulus, luciferase, 10K MLSCN set (AID 602276;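 active = inhibition at or above 50% at 10 µM; inactive = inhibition below 50%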;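 also: firefly luciferase from ISG56 promoter only with Renilla not read in this screen; 0% = Sendai virus plus DMSO and 100% = medium plus DMSO without virus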); details: HEK293 RL24 IRF3 luciferase reporter, at 10 µM, stronger effect = higher value
# [9] = inhibitors of poly I:C-induced TLR3 signaling, primary screen, cell-based, poly I:C stimulus, luciferase, 10K MLSCN set (AID 602277;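 active = inhibition of the reporter signal at or above 50%; inactive = inhibition below 50%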); details: HEK293-TLR3 RL24 IRF3 luciferase reporter, at 10 µM, stronger effect = higher value
Compound,cell count [1],inhibition [1],inhibition of aggregation [2],nuclei count [2] [%],inhibition [3],nuclei count [3] [%],fluorescence slope [4],NADPH fluorescence slope [5],slope [6],outcome [7],inhibition [8],inhibition [9]
O=C1C2CCCN2C(c2ccccc2)N1c1ccc(Cl)cc1 (stereo unspecified),374,5.5% (inactive),-14.7% (inactive),99.5,-25.3% (inactive),114,-0.424 (inactive),-6.3e-05 (inactive),0.00548 (inactive),inactive,31.4% (inactive),-130% (inactive)
Cc1cc(C)c(NC2=NCC(=O)N2C2CCCCC2)c(C)c1,638,-2.2% (inactive),5.3% (inactive),122,-32.7% (inactive),114,-0.389 (inactive),1.7e-05 (inactive),0.00607 (inactive),inactive,-0.88% (inactive),-0.177% (inactive)
CC12CN3CCN(CC(C3)C1(O)CN1CCCCC1)C2 (stereo unspecified),305,1.7% (inactive),-16.8% (inactive),111,-66.3% (inactive),121,-0.347 (inactive),-5.6e-05 (inactive),0.00521 (inactive),inactive,10.7% (inactive),35.8% (inactive)
Cc1nc2c(-c3ccccc3)c(C)[nH]n2c(=O)c1Cl,277,-8.3% (inactive),2.3% (inactive),109,-5.5% (inactive),84.2,-0.485 (inactive),3e-05 (inactive),0.00434 (inactive),inactive,-11.4% (inactive),-22.1% (inactive)
CC(=O)Nc1c(O)[nH]c2ccccc12,566,-25.9% (inactive),-9.8% (inactive),98.9,-5.9% (inactive),102,-0.414 (inactive),-5.4e-05 (inactive),0.00575 (inactive),inactive,10.4% (inactive),16.8% (inactive)
Cc1cc(-c2ccccc2)nc(SCc2ccc(C(=O)O)o2)n1,398,-1.3% (inactive),0.6% (inactive),86.2,-106% (inactive),105,-0.373 (inactive),-6.9e-05 (inactive),0.00508 (inactive),inactive,7.19% (inactive),8.59% (inactive)
O=C(CCC(=O)OCC(=O)c1ccccc1)NC1CCCCC1,449,1.2% (inactive),1.6% (inactive),95,30.3% (inactive),112,-0.356 (inactive),-6.3e-05 (inactive),0.00794 (inactive),inactive,-0.183% (inactive),97.3% (active)
Cc1ccc(Cl)cc1N1CCN(C(=O)c2cn(C)c(=O)c3c2c2ccccc2n3C)CC1,270,-3.3% (inactive),17.2% (inactive),8,-33.6% (inactive),114,-0.352 (inactive),-2e-05 (inactive),0.00673 (inactive),inactive,16.1% (inactive),28% (inactive)
Cc1ccc(CS(=O)(=O)Cc2ccc(C(=O)NCc3ccccn3)o2)cc1,454,6% (inactive),-2.9% (inactive),102,8.5% (inactive),93.1,-0.18 (inactive),-2.3e-05 (inactive),0.00535 (inactive),inactive,12% (inactive),7.77% (inactive)
Cc1c(CNCc2cccs2)c(C(=O)O)c(C)n1Cc1ccccc1,451,5.5% (inactive),3.1% (inactive),115,-30.9% (inactive),101,-0.454 (inactive),-7.6e-05 (inactive),0.00618 (inactive),inactive,18.8% (inactive),17% (inactive)
COc1cc(C(=O)Nc2cc(-c3ccccc3)[nH]n2)cc(OC)c1OC,456,-6.3% (inactive),15.9% (inactive),94.3,-41% (inactive),114,-0.385 (inactive),-4.1e-05 (inactive),0.00552 (inactive),inactive,22.1% (inactive),33.8% (inactive)
C=CCNc1nc2c(c(=O)n(C)c(=O)n2C)n1CCCCCC,438,4.7% (inactive),-8% (inactive),94.9,4% (inactive),107,-0.39 (inactive),-3.7e-05 (inactive),0.00457 (inactive),inactive,8.07% (inactive),-34.5% (inactive)
Cc1cccc(C)c1-n1nnnc1SCSc1nnnn1-c1c(C)cccc1C,409,7.5% (inactive),-3.2% (inactive),101,-231% (inactive),116,-0.445 (inactive),-2.4e-07 (inactive),0.00806 (inactive),inactive,4.69% (inactive),15% (inactive)
O=C(Nc1sccc1C(=O)NCc1ccco1)c1cccnc1,343,2.1% (inactive),-22.2% (inactive),103,-92.1% (inactive),119,-0.461 (inactive),-3.3e-05 (inactive),0.00445 (inactive),inactive,5.47% (inactive),-21.6% (inactive)
COC(=O)c1[nH]c2ccc(C)cc2c1NC(=O)CN1CCC(C)CC1,340,-0.4% (inactive),15.7% (inactive),103,-18.4% (inactive),120,-0.337 (inactive),-5.5e-05 (inactive),0.00492 (inactive),inactive,4.88% (inactive),2.95% (inactive)
COc1ccc2cc(C(c3nnnn3C(C)(C)C)N3CCc4ccccc4C3)c(=O)[nH]c2c1 (stereo unspecified),311,11.9% (inactive),5.3% (inactive),100,1% (inactive),94.4,-0.347 (inactive),-5.8e-05 (inactive),0.00475 (inactive),inactive,24.2% (inactive),44.5% (inactive)
Cc1cc(C)cc(NC(=O)CN(C)S(=O)(=O)c2cnc[nH]2)c1,484,8.7% (inactive),-24% (inactive),110,0.4% (inactive),100,-0.406 (inactive),-3.6e-05 (inactive),0.00489 (inactive),inactive,1.14% (inactive),2.32% (inactive)
CCCNC(=O)c1cc(S(=O)(=O)N2CCc3ccccc32)ccc1F,503,-17.2% (inactive),14.3% (inactive),74.6,-32.7% (inactive),104,-0.412 (inactive),-7.4e-05 (inactive),0.00573 (inactive),inactive,8.07% (inactive),0.176% (inactive)
Cc1cn(C2CC3OCC3O2)c(=O)[nH]c1=O (stereo unspecified),381,2.5% (inactive),0.6% (inactive),98.5,30.5% (inactive),98.4,-0.399 (inactive),1.2e-05 (inactive),0.00591 (inactive),inactive,-0.457% (inactive),5.51% (inactive)
O=C(CN(CC1CCCO1)S(=O)(=O)c1ccc(S(=O)(=O)NC2CC2)cc1)Nc1ccccc1 (stereo unspecified),502,-15.8% (inactive),17.8% (inactive),83.4,12.1% (inactive),96.1,-0.384 (inactive),-4.7e-05 (inactive),0.00436 (inactive),inactive,7.42% (inactive),7.34% (inactive)
CCOc1ccc(CCNc2nc3c(c(=O)n(C)c(=O)n3C)n2CC)cc1OCC,602,6.3% (inactive),-0.6% (inactive),89.6,-23.5% (inactive),119,-0.305 (inactive),3.7e-06 (inactive),0.00587 (inactive),inactive,18.8% (inactive),9% (inactive)
Cc1sc2ncnc(Oc3ccc(-n4ccnc4)cc3)c2c1C,377,-13.2% (inactive),-1% (inactive),109,-56.2% (inactive),140,-0.382 (inactive),7e-06 (inactive),0.00491 (inactive),inactive,-6.33% (inactive),-14.4% (inactive)
O=C(CSc1nnc(Cc2ccccc2)n1-c1cccc(Cl)c1)N1CCOCC1,352,10.5% (inactive),-18.8% (inactive),85.8,-207% (inactive),119,-0.4 (inactive),-4.5e-05 (inactive),0.00585 (inactive),inactive,-1.07% (inactive),9.14% (inactive)
